Results: ChEMBL document CHEMBL2016446, “Trivalent ultrashort lipopeptides are potent pH dependent antifungal agents” (J Med Chem, 2012)
Converted amounts (≈) assume the structure as drawn. The source made the active and inactive calls. No cut-off for these calls is given here.

What was measured:
Staphylococcus aureus [1] = test: Antibacterial activity against Staphylococcus aureus ATCC 6538P after 18 to 20 hrs at pH 5.5; format: functional, organism-based
Outline: (§1)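 Broth microdilution in LB: bacterial suspension at 10^6 CFU/mL mixed 1:1 with serial 2-fold peptide dilutions, made from a 1 mg/mL aqueous stock. Strains were E. coli ATCC D21 and S. aureus ATCC 6538P. MIC was the lowest concentration with no growth after 18–20 h. Values are averages of duplicate experiments.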

Escherichia coli [2] = test: Antibacterial activity against Escherichia coli ATCC D21 after 18 to 20 hrs at pH 5.5; format: functional, organism-based; outline: as §1
Aspergillus fumigatus [3] = test: Induction of membrane damage in Aspergillus fumigatus at 1.56 to 100 uM at pH 5.5 by Sytox green-based fluorescence assay; format: functional, organism-based
Outline: (§2)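 A. fumigatus at 2 × 10^3 CFU/mL in RPMI/MOPS (pH 7.4 or 5.5) was grown 20 h at 35 °C. Sytox green was added at 0.2 μM final in sodium phosphate buffer (pH 5.5 or 7.5) for 15 min. Peptides were then added at 100–1.56 μM final. Fluorescence (ex 485/em 530 nm) was read after 1 h.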

Staphylococcus aureus [4] = test: Antibacterial activity against Staphylococcus aureus ATCC 6538P after 18 to 20 hrs at pH 7.5; format: functional, organism-based; outline: as §1
Escherichia coli [5] = test: Antibacterial activity against Escherichia coli ATCC D21 after 18 to 20 hrs at pH 7.5; format: functional, organism-based; outline: as §1
Aspergillus fumigatus [6] = test: Induction of membrane depolarization in Aspergillus fumigatus at 1.56 to 100 uM at pH 7.5 by DiSC3(5)-based fluorescence assay; format: functional, organism-based
Outline: (§3)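 A. fumigatus was pregrown 20 h at 35 °C from 2 × 10^3 CFU/mL in RPMI/MOPS (pH 7.4 or 5.5). Cells were loaded with DiSC3(5) at 0.2 μM final in sodium phosphate buffer (pH 5.5 or 7.5) for 15 min. Peptides were added at 1.56–100 μM final, and fluorescence (ex 640/em 660 nm) was read after 1 h.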

Aspergillus fumigatus [7] = test: Induction of membrane depolarization in Aspergillus fumigatus at 1.56 to 100 uM at pH 5.5 by DiSC3(5)-based fluorescence assay; format: functional, organism-based; outline: as §3
Aspergillus fumigatus [8] = test: Induction of membrane damage in Aspergillus fumigatus at 1.56 to 100 uM at pH 7.5 by Sytox green-based fluorescence assay; format: functional, organism-based; outline: as §2
Aspergillus fumigatus [9] = test: Antifungal activity against Aspergillus fumigatus ATCC 26430 after 48 hrs at pH 5.5; format: functional; settings: ATCC 26430, 48 h
Outline: (§4)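 The method followed CLSI M38-A2 (Aspergillus) or M27-A3. Medium was RPMI 1640 with 0.165 M MOPS and L-glutamine, without NaHCO3, at pH 5.5 or 7.5. Inoculum of 2 × 10^3 CFU/mL was mixed 1:1 with serial 2-fold peptide dilutions. Incubation was at 35 °C: 48 h for A. fumigatus and C. albicans, 72 h for C. neoformans. MIC was read by eye as no growth. Values are averages of duplicates.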

Candida albicans [10] = test: Antifungal activity against Candida albicans ATCC 10231 after 48 hrs at pH 7.5; format: functional; settings: ATCC 10231, 48 h; outline: as §4
Candida albicans [11] = test: Antifungal activity against Candida albicans ATCC 10231 after 48 hrs at pH 5.5; format: functional; settings: ATCC 10231, 48 h; outline: as §4
Cryptococcus neoformans [12] = test: Antifungal activity against Cryptococcus neoformans ATCC MYA422 after 72 hrs at pH 7.5; format: functional; settings: ATCC MYA422, 72 h; outline: as §4
Aspergillus fumigatus [13] = test: Antifungal activity against Aspergillus fumigatus ATCC 26430 after 48 hrs at pH 7.5; format: functional; settings: ATCC 26430, 48 h; outline: as §4
Cryptococcus neoformans [14] = test: Antifungal activity against Cryptococcus neoformans ATCC MYA422 after 72 hrs at pH 5.5; format: functional; settings: ATCC MYA422, 72 h; outline: as §4

In the case of `CCCCCCCCCCCCCC(=O)N[C@@H](Cc1c[nH]cn1)C(=O)N[C@@H](Cc1c[nH]cn1)C(=O)N1CCCN(C(=O)[C@H](Cc2c[nH]cn2)NC(=O)[C@H](Cc2c[nH]cn2)NC(=O)CCCCCCCCCCCCC)Cc2cc(cc(C(N)=O)c2)CN(C(=O)[C@H](Cc2c[nH]cn2)NC(=O)[C@H](Cc2c[nH]cn2)NC(=O)CCCCCCCCCCCCC)CCC1`, the Activity (Staphylococcus aureus [1]) is reported as “inactive”, the Activity (Escherichia coli [2]) is reported as “inactive” and the Activity (Aspergillus fumigatus [3]) is reported as “inactive”. For the same compound, the Activity (Staphylococcus aureus [4]) was “inactive”, the Activity (Escherichia coli [5]) was “inactive” and the Activity (Aspergillus fumigatus [6]) was “Active”. For the same compound, the Activity (Aspergillus fumigatus [7]) was “Active” and the Activity (Aspergillus fumigatus [8]) was “inactive”.

For `CCCCCCCCCCCCCCCCCC(=O)N[C@@H](Cc1c[nH]cn1)C(=O)N[C@@H](Cc1c[nH]cn1)C(=O)N1CCCN(C(=O)[C@H](Cc2c[nH]cn2)NC(=O)[C@H](Cc2c[nH]cn2)NC(=O)CCCCCCCCCCCCCCCCC)Cc2cc(cc(C(N)=O)c2)CN(C(=O)[C@H](Cc2c[nH]cn2)NC(=O)[C@H](Cc2c[nH]cn2)NC(=O)CCCCCCCCCCCCCCCCC)CCC1`, the Activity (Staphylococcus aureus [1]) was “inactive”, the Activity (Escherichia coli [2]) was “inactive” and the MIC (Aspergillus fumigatus [9]) was > 100 µM. For the same compound, the MIC (Candida albicans [10]) was > 100 µM, the Activity (Aspergillus fumigatus [3]) was “inactive” and the MIC (Candida albicans [11]) was 100 µM (≈ 190 µg/mL). The Activity (Staphylococcus aureus [4]) was “inactive”, the Activity (Escherichia coli [5]) was “inactive” and the Activity (Aspergillus fumigatus [6]) was “inactive”. For the same compound, the Activity (Aspergillus fumigatus [7]) was “inactive”, the Activity (Aspergillus fumigatus [8]) was “inactive” and the MIC (Cryptococcus neoformans [12]) was > 100 µM. The MIC (Aspergillus fumigatus [13]) was > 100 µM and the MIC (Cryptococcus neoformans [14]) was 25 µM (≈ 47.5 µg/mL).

Work on `C[C@@H]1[C@H](O)[C@@H](C)/C=C/C=C/C=C/C=C/C=C/C=C/C=C/[C@H](O[C@@H]2O[C@H](C)[C@@H](O)[C@H](N)[C@@H]2O)C[C@@H]2O[C@](O)(C[C@@H](O)C[C@@H](O)[C@H](O)CC[C@@H](O)C[C@@H](O)CC(=O)O[C@H]1C)C[C@H](O)[C@H]2C(=O)O` [AMPHOTERICIN B] yielded an MIC (Aspergillus fumigatus [9]) of 1 µM (≈ 0.924 µg/mL), an MIC (Candida albicans [10]) of 0.33 µM (≈ 0.305 µg/mL) and an MIC (Candida albicans [11]) of 2.7 µM (≈ 2.5 µg/mL). It also gave an MIC (Cryptococcus neoformans [12]) of 0.17 µM (≈ 0.157 µg/mL), an MIC (Aspergillus fumigatus [13]) of 0.17 µM (≈ 0.157 µg/mL) and an MIC (Cryptococcus neoformans [14]) of 1.35 µM (≈ 1.25 µg/mL).

`CCCCCCCCCCCCCCN[C@@H](Cc1cnc[nH]1)C(=O)N[C@@H](Cc1cnc[nH]1)C(=O)O` was tested, and the MIC (Aspergillus fumigatus [9]) was 50 µM (≈ 24.4 µg/mL), the MIC (Candida albicans [10]) was > 100 µM and the Activity (Aspergillus fumigatus [3]) was “inactive”. For the same compound, the MIC (Candida albicans [11]) was > 100 µM, the Activity (Aspergillus fumigatus [6]) was “inactive” and the Activity (Aspergillus fumigatus [7]) was “inactive”. For the same compound, the Activity (Aspergillus fumigatus [8]) was “inactive”, the MIC (Cryptococcus neoformans [12]) was > 100 µM and the MIC (Aspergillus fumigatus [13]) was > 100 µM. The MIC (Cryptococcus neoformans [14]) was 25 µM (≈ 12.2 µg/mL).
